Source: the RNAGym collection of RNA variant scans (doi:10.1126/science.aae0568)
Variants at the floor of the assay were thinned out.

B1: tRNA (parent)
chain: GUUCCGUUGGCGUAAUGGUAACGCGUCUCCCUCCUAAGGAGAAGACUGCGGGUUCGAGUCCCGUACGGAACG

Variants of: B1
Assay: yeast fitness relative to wild type (ratio to wild type); higher = fitter; tRNA-Arg(CCU), competitive growth, 37 C, YPD
Summary of the method: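 For this measurement, the tRNA-Arg(CCU) gene was varied by chemical synthesis at a 3% per-site mutation rate across 69 sites, and each variant was placed at the native genomic locus in Saccharomyces cerevisiae. The pooled strains went through a 24-hour competition in YPD at 37°C in six parallel replicates, with amplicons from start and end populations read by 100-nucleotide paired-end sequencing. Darwinian fitness relative to wild type followed from the change in each genotype's frequency. Genotypes needed ≥ 100 starting reads, and estimates < 0.5 were set to 0.5.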
Work on A14C A57U yielded a yeast fitness of 0.52.
Variant A14C A57G has a yeast fitness of 0.748.
Work on A14C C31U A36U A69C yielded a yeast fitness of 0.624.
Work on A14C G18A G44A U59C C66G yielded a yeast fitness of at most 0.5.
A14C C33G G44C U54G G58C showed a yeast fitness of at most 0.5.
For U13C U47C G56C, the yeast fitness was 0.544.
In the case of U13G G48A C62G A69U, the yeast fitness is reported as 0.599.
For A14C C27G C46G A65G, the yeast fitness was 0.576.
Work on A14C A20U C27G U53C yielded a yeast fitness of at most 0.5.
With A14C C31A the yeast fitness was 0.669.
For A14C C31G, the yeast fitness was 0.502.
U13G C49A C55U C60U C61U gave a yeast fitness of at most 0.5.
In the case of A14C G17C A21G U32A C34U, the yeast fitness is reported as at most 0.5.
A14C A21C C27U C62U A69C showed a yeast fitness of at most 0.5.
Work on A14C A15U C27U U32C U35G yielded a yeast fitness of 0.584.
A14C C22U C24U A37G gave a yeast fitness of at most 0.5.
With A14C C22U C34U the yeast fitness was 0.79.
Work on A14C C27U C46U G52C yielded a yeast fitness of at most 0.5.
For A14C A15G G25C U32A A43C G63A A69C, the yeast fitness was at most 0.5.
With U13G A20G U28A A70U the yeast fitness was 0.873.
For U13G A14G G17A G39C, the yeast fitness was 0.758.
Work on U13G A57U yielded a yeast fitness of 0.6.
U13G U32A G48C G51A C61U A69G showed a yeast fitness of at most 0.5.
Work on A14C A20U C66A yielded a yeast fitness of at most 0.5.
Work on A14C A15G G17C A45C yielded a yeast fitness of at most 0.5.
With U13G C22U U28C C31A the yeast fitness was at most 0.5.
Work on U13G U53C G67C yielded a yeast fitness of 0.771.
With U13G C31A A57U the yeast fitness was at most 0.5.
In the case of A14C C60A A70U, the yeast fitness is reported as at most 0.5.
With A14C C22G G25C A42G G44A C61G the yeast fitness was at most 0.5.
A14C A15U C30U C34G C61A U64A A69U gave a yeast fitness of at most 0.5.
For U13G C31A C66U, the yeast fitness was 0.814.
In the case of U13G G58A, the yeast fitness is reported as 1.08.
Work on U13G G58C yielded a yeast fitness of 0.969.
For U13G G68C, the yeast fitness was 0.584.
For U13C U59G G68C, the yeast fitness was at most 0.5.
Variant A14C C34U G39C G63A has a yeast fitness of at most 0.5.
Work on A14C C24G yielded a yeast fitness of 0.579.
Variant A14C C49A has a yeast fitness of 0.562.
Work on A14C C49G yielded a yeast fitness of 0.542.
With A14C G18A G50A G63C the yeast fitness was at most 0.5.
For A14C C22G G52C, the yeast fitness was at most 0.5.
Work on U13G U16C C55A yielded a yeast fitness of at most 0.5.
Variant A14C C60A A65U has a yeast fitness of at most 0.5.
With A14C C22G G63C the yeast fitness was at most 0.5.
A14C C22A U59G C62G gave a yeast fitness of at most 0.5.
With A14C A37C the yeast fitness was 0.53.
In the case of A14C A37U, the yeast fitness is reported as 0.655.
With A14C A15G C46G A69G the yeast fitness was at most 0.5.
With A14C A45G C49U the yeast fitness was 0.549.
For A14C C46G, the yeast fitness was 0.953.
Work on U13G A21C C46U G50A U64A A69U yielded a yeast fitness of at most 0.5.
Variant A14C C24A A40G C49A C61G has a yeast fitness of at most 0.5.
Variant A14C C31G C62A G67U has a yeast fitness of at most 0.5.
A14C G18A A42G G44A C66G showed a yeast fitness of at most 0.5.
Variant A14C C30G A37G A45G G50A U59C G67C has a yeast fitness of at most 0.5.
Work on A14C G17C U26A G41C G44U yielded a yeast fitness of at most 0.5.
In the case of U13G G38C A42G G56C U59A A70U, the yeast fitness is reported as at most 0.5.
For A14C A65G, the yeast fitness was 0.776.
Work on A14C A15U U47G yielded a yeast fitness of at most 0.5.
U13C U47C A65G gave a yeast fitness of 0.766.
Work on A14C A15U C33A A37G yielded a yeast fitness of 0.596.
For A14C A36G A42C, the yeast fitness was 0.533.
Work on A14C A15G G23C A57C yielded a yeast fitness of at most 0.5.
In the case of U13G U19G A57G C62U, the yeast fitness is reported as at most 0.5.
A14C C27G C60A A65U showed a yeast fitness of at most 0.5.
A14C G18A C29G A42C gave a yeast fitness of at most 0.5.
Variant U13G C46U U53A has a yeast fitness of at most 0.5.
In the case of A14C C24U A36G G68C, the yeast fitness is reported as at most 0.5.
A14C C22A C55G showed a yeast fitness of at most 0.5.
For A14C C30G G68U, the yeast fitness was 0.567.
Work on A14C C30A C33G C46U yielded a yeast fitness of at most 0.5.
In the case of A14C C27A U28A A45G, the yeast fitness is reported as at most 0.5.
In the case of A14C A70C, the yeast fitness is reported as 0.684.
A14C A70U showed a yeast fitness of 0.679.
Work on U13G C24A yielded a yeast fitness of 0.602.
Work on U13G C24G yielded a yeast fitness of 0.539.
Variant U13G A14C A42U G51A U54A G56A has a yeast fitness of at most 0.5.
With U13G C24U C34A C49U G63A the yeast fitness was 0.554.
In the case of A14C C29A G50A, the yeast fitness is reported as 0.576.
With U13G C55G C60A the yeast fitness was at most 0.5.
In the case of A14C C34G, the yeast fitness is reported as 0.577.
In the case of A14C C34U, the yeast fitness is reported as at most 0.5.
